We go through eleven compounds from ChEMBL document CHEMBL1124528, “Tetrahydrothiadiazoloisoquinolines: synthesis and inhibition of phenylethanolamine-N-methyltransferase” (J Med Chem, 1989).

Experiment [1] concerns Mus musculus. As to the kind of experiment: Maximum inactive dose that causes decrease in endogenous adrenal epinephrine/norepinephrine ratio, when administered perorally in mice.
For a further experiment, the system named is Rattus norvegicus. The experiment is described as follows: Ability to inhibit [3H]epinephrine biosynthesis was determined in the adrenal medulla of rats by administering 3 mg/kg of compound orally. The following applies: po. It counts as functional.
Experiment [2] deals with Mus musculus. As to the kind of experiment: Minimum active dose that causes decrease in endogenous adrenal epinephrine/norepinephrine ratio, when administered perorally in mice. It counts as functional. The procedure, abridged:
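Mice dosed orally b.i.d. (chronic administration), then adrenal E and NE content measured and the decrease in E/NE ratio determined. Minimum active dose is the lowest dose significant at p < 0.05 versus control by Student's t test.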

For experiment [3], the system named is Phenylethanolamine N-methyltransferase (rabbit). The experiment is described as follows: Ability to inhibit rabbit adrenal phenylethanolamine N-methyl-transferase norepinephrine to epinephrine (E13), in vitro, at 10 e-6 M. The following applies: Oryctolagus cuniculus.
Experiment [4] has as its system Mus musculus. As to the kind of experiment: Minimum active dose that causes decrease in endogenous epinephrine/norepinephrine ratio, when administered perorally in mice. It counts as functional. The method, boiled down:
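Mice given compound orally, b.i.d., as chronic dosing, then adrenal gland E and NE content measured to give the E/NE ratio. Minimum active dose is the lowest dose giving p < 0.05 vs control by Student's t test.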

Experiment [5] relates to Phenylethanolamine N-methyltransferase (rabbit). As to the kind of experiment: Ability to inhibit rabbit adrenal PNMT norepinephrine to epinephrine (E13), in vitro, at 10 e-6 M. The following applies: Oryctolagus cuniculus.
The test system is the same in experiment [6]. The experiment is described as follows: Ability to inhibit rabbit adrenal PNMT norepinephrine to epinephrine (E13), in vitro, at 10 e-4 M compound concentration. The following applies: Oryctolagus cuniculus.

Take `Cl.c1cc2snnc2c2c1CCNC2`: in the experiment with Mus musculus [1], the MID was 6.25 mg/kg. Also, testing at 3 mg/kg in the experiment with Rattus norvegicus gave an inhibition in vivo of 87%. In addition, in the experiment with Mus musculus [2], the MAD was determined as 12.5 mg/kg.

As for `c1cc2nnsc2c2c1CCNC2`, the inhibition (commonly the relative decrease from the control value, in per cent) in experiment [3] came to 91%.

Turning to `c1ccc2c3c(ccc2c1)CCNC3`, in experiment [3], the inhibition was determined as 14%.

For the compound `Cl.Clc1ccc2c(c1Cl)CNCC2`, the MID with Mus musculus [1] was found to be 2.5 mg/kg. At 3 mg/kg the inhibition in vivo with Rattus norvegicus was 50%. For the same compound, the MAD with Mus musculus [4] came to 5 mg/kg.

Regarding `c1nc2c3c(ccc2[nH]1)CCNC3`, the inhibition in experiment [3] is 0%.

In turn, `c1nc2ccc3c(c2s1)CNCC3` registered an inhibition in experiment [3] of 24%.

Take `c1cc2[nH]nnc2c2c1CCNC2`: the inhibition in experiment [3] was found to be 20%.

On to `Nc1nc2ccc3c(c2s1)CNCC3`, for which the values for the inhibition in experiment [5] and in experiment [6] were 15% and 41%, respectively.

`Oc1nc2c3c(ccc2s1)CCNC3`: the inhibition in experiment [5] amounted to 3%; in experiment [6] it was 37%.

Turning to `Clc1cc2snnc2c2c1CCNC2`, the inhibition in experiment [5] was 51%; in experiment [6] it was 98%.

Regarding `Oc1nc2c3c(ccc2[nH]1)CCNC3`, the inhibition turned out to be 1% in experiment [5] and 4% in experiment [6].
